Screens (PubChem)
The list is not random: actives were taken first. Their share in the collection is about 1.7%.
TPT1 inhibitor: blocks Candida albicans tRNA 2'-phosphotransferase | inhibition, % at 5 µM | hit rate 0.81% among 300,000 | recombinant caTPT1, FP RNA substrate dephosphorylation | AID 1962;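 active = inhibition above the mean of all tested compounds plus 3 SD, set per screening campaign, cut at about 24% in these data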
NR1D1 modulator: Rev-erb alpha (human) modulation | P20393 | Rev-erbα–FITC-DNA binding, fluorescence polarization, 90 min | activity, % at 10 µM | hit rate 0.79% among 370,000;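 active = activity above about 14%, limit read from the data; passing the limit was not always enough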
Target sequence (P20393 whole entry, looked up): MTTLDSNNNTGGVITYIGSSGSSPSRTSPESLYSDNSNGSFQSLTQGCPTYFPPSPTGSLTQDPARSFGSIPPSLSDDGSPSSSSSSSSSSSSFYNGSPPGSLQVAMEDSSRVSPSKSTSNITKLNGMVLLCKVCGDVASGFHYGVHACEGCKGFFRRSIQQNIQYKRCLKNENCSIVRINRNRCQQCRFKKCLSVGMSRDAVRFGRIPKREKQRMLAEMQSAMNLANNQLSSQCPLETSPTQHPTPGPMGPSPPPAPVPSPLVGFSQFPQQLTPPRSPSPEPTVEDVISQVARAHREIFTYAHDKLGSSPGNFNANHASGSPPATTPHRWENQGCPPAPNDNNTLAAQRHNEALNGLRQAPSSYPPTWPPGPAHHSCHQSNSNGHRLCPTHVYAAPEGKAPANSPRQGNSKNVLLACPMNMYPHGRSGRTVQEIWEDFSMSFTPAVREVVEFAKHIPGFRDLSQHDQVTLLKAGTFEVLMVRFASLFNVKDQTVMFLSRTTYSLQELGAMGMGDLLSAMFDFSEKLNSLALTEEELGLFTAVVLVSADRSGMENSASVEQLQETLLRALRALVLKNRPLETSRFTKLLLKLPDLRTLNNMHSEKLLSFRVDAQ
CSN deneddyl inh: blocks human CSN-mediated cullin deneddylation; inhibition, % at 12.5 µM; AID 651999; Q92905; Purified CSN, SCF-Nedd8-OG deneddylation, fluorescence polarization; hit rate 0.38% among 360,000;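 active = pattern-corrected inhibition above about 35%, with an unprinted fluorescence ratio check between 0.5 and 1.5, limit read from the data, passing the limit was not always enough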
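Schedule: reaction 90 min, room temperature / Assay system: HEK293T-derived human Csn5 enzyme / Input: Csn5 at 0.24 nM final / Measure: inhibition of Csn5 cleavage, % / Control set: substrate-only high control, full reaction low control / Technique: fluorescence polarization of the substrate / Buffer or medium: Tris/NaCl/DTT buffer, pH 7.5 / Reagent: SCFSkp2-Nedd8OG substrate at 10 nM final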
HNF4A DNA FP: change in binding of human HNF4 alpha to DNA; P41235; HNF4a-FITC DNA binding, fluorescence polarization, 1 h; activity change, % at 10 µM; hit rate 0.3% among 360,000; AID 1224865; in the data active = activity change above about 30%, passing the limit was not always enough
caTPT1 confirm: confirmation of Candida albicans TPT1 inhibitors | recombinant caTPT1, fluorescence polarization, RNase T1 coupled | inhibition, % at 5 µM | hit rate 74% among 2,400 | shares compounds with TPT1 inhibitor | AID 2149;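 active = inhibition above the primary screen limit, the mean inhibition of all tested compounds plus 3 SD, cut at about 25% in these data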
RNase T1 counter: blocks Aspergillus oryzae RNase T1, a TPT1 counter-screen; shares compounds with TPT1 inhibitor; RNase T1 cleavage, fluorescence polarization, 1536-well; hit rate 83% among 2,400; AID 2153; inhibition, % at 5 µM;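 active = inhibition above the solvent-only control well mean plus 3 SD, limit set per screening run, cut at about 23% in these data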;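 note: inhibitors block cleavage so intact labeled substrate keeps polarization high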
Target sequence (P00651 whole entry, looked up): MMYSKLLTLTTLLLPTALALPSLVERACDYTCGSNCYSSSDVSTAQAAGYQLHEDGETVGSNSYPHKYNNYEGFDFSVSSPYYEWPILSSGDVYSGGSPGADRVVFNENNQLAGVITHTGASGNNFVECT
A number is an active result; - = inactive; . = no result shown.

SMILES | TPT1 inhibitor | NR1D1 modulator | CSN deneddyl inh | HNF4A DNA FP | caTPT1 confirm | RNase T1 counter
O=[N+]([O-])c1ccc(-c2ccc(/C=N/Nc3nc(NCc4ccccc4)nc(N4CCOCC4)n3)o2)cc1 | 87 | - | - | - | 89 | 93
CCOC(=O)Cc1csc(SCC(=O)Nc2nccs2)n1 | - | - | - | - | . | .
Cc1ccc2c(-c3csc(N)n3)c[nH]c2c1 | 26 | . | . | . | - | 27
Cc1cc(N/N=C/c2ccc([N+](=O)[O-])o2)nc2ccccc12 | 49.5 | - | - | - | 50.1 | 63.7
CC[C@H]1CN2CCc3cc(OC)c(OC)cc3C2C[C@@H]1CC1NCCc2cc(OC)c(OC)cc21 (some centres undefined) | . | - | . | . | . | .
Oc1cccc(Nc2c3ccccc3nc3ccccc23)c1 | 54 | - | - | - | - | -
CCOC(=O)Cn1cnc2sc3c(c2c1=O)CCC3 | 36 | - | - | - | - | 23
CCOc1ccc(-c2nc(C#N)c(N3CCN(C)CC3)o2)cc1 | 76 | - | - | - | - | -
Cc1[nH]c2ccccc2c1/C=N/Nc1ccccc1[N+](=O)[O-] | - | - | - | - | . | .
CCOC(=O)[C@@]12CCC3=C1N(CCC3)C(=O)[C@H](CC(=O)NCCCCc1ccccc1)C2 | . | - | . | . | . | .
O=C(NCc1ccccc1)[C@H]1CCCN1C(=O)[C@H]1CCCN1C(=O)c1ccccc1C(F)(F)F | . | - | . | . | . | .
CCOc1ccc(S(=O)(=O)Nc2nc3ccccc3nc2Nc2ccc(N3CCOCC3)cc2)cc1 | 28 | - | - | - | - | -
COc1ccc(-c2c/c(=N\c3nc(-c4ccccc4)c(C)s3)c3ccccc3o2)cc1O | 27 | - | - | - | - | 31
CC(C)N1CCc2c(sc(NC(=O)Cc3ccccc3)c2C(N)=O)C1 | - | - | - | - | . | .
CCOC(=O)c1c(NC(=O)CSc2nc3ccccc3o2)sc(C(C)=O)c1C | - | - | - | - | . | .
O=C(Nc1ccc(F)cc1)OCc1cn(Cc2ccccc2C(F)(F)F)nn1 | . | - | . | . | . | .
COc1cccc(CNC(=S)OC2CCC23CCC(c2ccccc2)CC3)c1 (centres undefined) | . | - | . | . | . | .
Cn1cc(CNCc2ccccc2OCC(O)CN2CCc3ccccc3C2)cn1 (centres undefined) | 26 | - | - | - | - | -
CN(C)CCNC(=O)c1c(O)c2c([nH]c1=O)CCCC2 | 36.9 | - | - | - | - | 25.0
COc1ccc(CN=Cc2[nH]c3ccc(Br)c(Cl)c3c2O)cc1 | 87.5 | - | - | - | 135.8 | 131.2
COc1ccc(CNS(=O)(=O)c2cc(Cl)ccc2N2CC[C@@H](O)C2)cc1 | . | - | . | . | . | .
COC(=O)c1ccc(OCCN2C3=NCCN3c3ccccc32)cc1 | 37.4 | - | - | - | - | -
CCOC(=O)N1CCN(C(=O)C[C@H]2C[C@@]3(C(=O)OC)C(=C[C@H](COCc4ccccc4)O[C@@H]3C)N(CCC3=CCCCC3)C2=O)CC1 | . | - | . | . | . | .
COc1ccc(-n2c(COc3ccccc3)nnc2SCc2nc3ccccc3[nH]2)cc1 | . | - | . | . | . | .
O=C(O)c1ccc(COc2ccccc2/C=C2\NC(=O)N(Cc3ccc(F)cc3)C2=O)cc1 | - | - | - | - | . | .
SMILES | TPT1 inhibitor | NR1D1 modulator | CSN deneddyl inh | HNF4A DNA FP | caTPT1 confirm | RNase T1 counter
CN(C)CCNC(=O)/C(=C/c1ccc(-c2ccc(Cl)cc2Cl)o1)NC(=O)c1ccccc1 | - | - | - | - | . | .
CCOc1ccccc1C(=O)Nc1nnc(COC)s1 | - | - | - | - | . | .
Cc1ccc(C(=O)NCc2ccco2)cc1[N+](=O)[O-] | - | - | - | - | . | .
Cc1cccc(C)c1Nc1c(-c2ccc(N3CCOCC3)cc2)nc2ncccn12 | 30 | - | - | - | 34 | 41
C[C@@H](O[Si](c1ccccc1)(c1ccccc1)C(C)(C)C)[C@@H]1NC(=O)[C@@H]2C[C@]3(Br)c4ccccc4N(S(=O)(=O)c4ccccc4)[C@@H]3N2C1=O | . | - | . | . | . | .
CN1CCc2c(sc(NC(=O)c3ccc(S(=O)(=O)N4CCCCCC4)cc3)c2C(N)=O)C1 | 119.2 | . | - | - | 125.5 | 125.0
Cc1nn(CC(=O)c2ccc(Br)s2)c(C)c1[N+](=O)[O-] | 33 | - | - | - | 49 | 63
O=C(N/C=C/c1ccco1)Nc1cccc(Cl)c1 | 34 | - | - | - | - | -
CCCc1cc(=O)oc2cc(OCC(=O)NCc3cccs3)ccc12 | - | - | - | - | . | .
COc1cccc(CNC(=O)[C@H]2CCCN2C(=O)[C@H]2CCCN2C(=O)c2c(F)cccc2F)c1 | . | - | . | . | . | .
FC(F)(F)c1cc(-c2ccco2)nc(-n2nc(C(F)(F)F)cc2C2CC2)n1 | - | - | - | - | . | .
CCCCNC(=O)C[C@@H]1C[C@@]2(C(=O)OCC)CCCC=C2N(Cc2ccco2)C1=O | . | - | - | - | . | .
COc1ccc(-n2c(O)c(/C=N/NS(=O)(=O)c3cc(C)ccc3C)c3ccccc3c2=O)cc1OC | 109 | - | - | - | 94 | 98
Cc1ccc(C)c(N2C(=N)S/C(=C\c3ccc(-c4ccccc4C(=O)O)o3)C2=O)c1 | 59 | - | - | - | 41 | 53
Cc1cc(C(F)(F)F)c(C#N)c(SCC(=O)Nc2nc3ccccc3s2)n1 | - | - | - | - | . | .
COc1ccc(N2CCN(CCCNC(=O)Cn3c(=O)c4cccn4c4cccnc43)CC2)c(OC)c1 | . | - | . | . | . | .
COc1ccc(CCN2Cc3c(cccc3[N+](=O)[O-])C2=O)cc1OC | 30 | - | - | - | - | -
COC(=O)c1ccnc(/C=N/O)c1 | 49.6 | - | - | - | - | -
CCN1CC2=C(OC(N)=C(C#N)C2c2ccccc2)/C(=C\c2ccccc2)C1 (centres undefined) | - | - | - | - | . | .
Nc1nc(Cl)nc2c1ncn2[C@@H]1O[C@H](CO)[C@@H](O)[C@@H]1F | . | - | . | . | . | .
CCCCN1C(=O)C2(NNc3ccccc3O2)c2ccccc21 (centres undefined) | 90.5 | - | - | 68.9 | 94.5 | 102.1
CCCN1CCc2c(sc(NC(=O)c3ccc(S(=O)(=O)N(C)c4ccccc4)cc3)c2C(N)=O)C1 | 107 | . | - | 34 | 113 | 115
CCOC(=O)c1c(NC(=O)CSc2nnc(-c3ccc(C)cc3)o2)sc(C(C)=O)c1C | - | - | - | - | . | .
N[C@@H](CC(=O)N1CCn2c(nnc2C(F)(F)F)C1)Cc1cc(F)c(F)cc1F | . | - | . | . | . | .
CC(=O)N1CCN(c2ccc(N3CCN(C(C)=O)[C@@H](C)C3)c(C)c2)[C@@H](C)C1 | . | - | . | . | . | .
SMILES | TPT1 inhibitor | NR1D1 modulator | CSN deneddyl inh | HNF4A DNA FP | caTPT1 confirm | RNase T1 counter
C[C@H]1[C@@H](NC(=O)C#Cc2ccccc2)CC[C@@]23CCCN2C(=O)CCC[C@@H]13 | . | - | . | . | . | .
COc1cc(/C=C2\SC(=S)N(NS(=O)(=O)c3ccccc3)C2=O)ccc1O | 30.8 | - | - | - | 34.4 | 41.6
CNc1ccc(Br)cc(C(=O)/C=C/c2cccc(Cl)c2Cl)c1=O | . | - | - | - | . | .
O=C(Nc1ccc2c(c1)OCO2)[C@@H]1[C@@H]2C(=O)N(C3CCCCC3)C(=O)[C@@H]2C2c3ccccc3C=CN21 (some centres undefined) | 61.6 | - | . | . | 52.2 | 63.4
COCCCNC(=O)N1c2ccccc2Sc2ccccc21 | 25 | - | - | - | - | -
Cc1c2cc(O)c(=O)cc-2oc2cc(O)c(O)cc12 | - | - | - | - | . | .
COc1ccc(C2C(C(C)=O)=C(C)N=c3s/c(=C\c4cc(C)n(C)c4C)c(=O)n32)c(OC)c1 (centres undefined) | 132 | - | - | - | 134 | 127
Cc1ccc(S(=O)(=O)c2c(N)n(Cc3ccco3)c3nc4ccccc4nc23)cc1 | 27 | - | - | - | - | 29
